{"source": "ChEMBL document CHEMBL1128436", "about": "“Synthesis and biological evaluation of a new series of sterols as potential hypocholesterolemic agents” (1995)", "key": {"CHO [1]": {"system": "CHO", "test": "In vitro [1-14C]-acetate]-cholesterol biosynthesis inhibition assay (14CACBI) in CHO cells; neg = Negative :no effect on biosynthesis of cholesterol", "format": "functional, cell-based", "conditions": "Cricetulus griseus", "summary_of_the_method": "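Confluent CHO cells in replicate 100 mm dishes were held 20 h in assay medium without 25-hydroxycholesterol, with ethanol vehicle (0.5% v/v) or compound at 20 μg/mL. [1-14C]acetate was then added (final 1 μCi/mL) for 4 h more. Cells were scraped and sonicated, lipids separated, and the cholesterol band scraped and counted by scintillation.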"}, "[2]": {"molecular_target": "Low-density lipoprotein receptor (Homo sapiens) (UniProt P01130)", "sequence (P01130 whole entry, the tested form may be a part)": "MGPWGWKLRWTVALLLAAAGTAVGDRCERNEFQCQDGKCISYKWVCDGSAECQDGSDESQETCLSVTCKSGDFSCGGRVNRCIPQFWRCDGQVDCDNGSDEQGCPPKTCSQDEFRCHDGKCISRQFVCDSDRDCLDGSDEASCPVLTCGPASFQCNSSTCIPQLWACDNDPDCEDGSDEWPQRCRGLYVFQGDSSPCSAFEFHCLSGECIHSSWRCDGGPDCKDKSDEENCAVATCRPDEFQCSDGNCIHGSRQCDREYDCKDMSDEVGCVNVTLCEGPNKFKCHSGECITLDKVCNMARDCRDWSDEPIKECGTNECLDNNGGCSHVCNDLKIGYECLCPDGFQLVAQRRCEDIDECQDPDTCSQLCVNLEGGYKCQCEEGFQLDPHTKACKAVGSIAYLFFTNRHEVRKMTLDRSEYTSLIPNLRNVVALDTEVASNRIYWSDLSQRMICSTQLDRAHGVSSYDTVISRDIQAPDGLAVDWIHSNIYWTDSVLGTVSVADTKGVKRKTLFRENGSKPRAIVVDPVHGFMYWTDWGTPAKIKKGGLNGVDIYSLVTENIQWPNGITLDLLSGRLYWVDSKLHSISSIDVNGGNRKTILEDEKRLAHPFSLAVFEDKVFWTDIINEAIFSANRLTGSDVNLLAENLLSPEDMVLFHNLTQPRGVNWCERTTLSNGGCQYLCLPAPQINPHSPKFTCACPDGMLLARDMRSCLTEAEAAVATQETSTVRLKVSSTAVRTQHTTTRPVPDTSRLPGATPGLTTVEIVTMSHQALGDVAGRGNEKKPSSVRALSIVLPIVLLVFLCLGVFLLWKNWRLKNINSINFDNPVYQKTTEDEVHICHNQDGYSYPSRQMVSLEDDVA", "test": "Capability of derepressing the transcription of Low density lipoprotein receptor promoter in the presence of 25-hydroxycholesterol in CHO cells measured as maximum activity at 20 ug/mL", "format": "cell-based", "summary_of_the_method": "(§1)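 Stably transfected CHO clone S27/B30 (LDL receptor promoter fused to firefly luciferase), grown to confluence (2-3 days, 37 °C, 5% CO2). Then 24 h in serum-free assay medium (DMEM/Ham's F-12 3:1, 0.5% bovine albumin) with 25-hydroxycholesterol 0.5 μg/mL plus compound at 0.30-20 μg/mL from ethanol stock, triplicate wells. Lysate luciferase peak light per μg protein (Coomassie). EC30 = concentration giving 30% rise over control. MA = % specific induction at 20 μg/mL.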"}, "CHO [3]": {"system": "CHO", "test": "Capability of derepressing the transcription of SV40 promoter in CHO cells by luciferase assay; NA= Not active within the test range 0-20 ug/mL", "format": "functional, cell-based", "conditions": "Cricetulus griseus", "summary_of_the_method": "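Counter-screen in CHO clone SV40/LN9, with luciferase driven by the SV40 promoter. Confluent monolayers were given compound at 0.30-20 μg/mL for 24 h in serum-free albumin assay medium, triplicate wells. Lysates were read for luciferase peak luminescence, normalized to lysate protein.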"}, "[4]": {"molecular_target": "Low-density lipoprotein receptor (Homo sapiens) (UniProt P01130)", "test": "Capability of derepressing the transcription of human Low density lipoprotein receptor promoter in the presence of 25-hydroxycholesterol in CHO cells by luciferase assay", "format": "cell-based", "summary_of_the_method": "as §1"}, "Cricetinae gen. sp. [5]": {"system": "Cricetinae gen. sp.", "test": "Total serum cholesterol level with relative to the control value (306(27) in hamsters at a dose of 0.2% of diet for 1 week", "format": "functional, Cricetulus griseus"}, "Mesocricetus auratus [6]": {"organism": "Mesocricetus auratus", "test": "Serum cholesterol level change relative to the control value (306(27)) in hamsters at a dose of 0.2% of diet for 1 week"}, "Cricetinae gen. sp. [7]": {"system": "Cricetinae gen. sp.", "test": "Total serum cholesterol level with relative to the control value (313(24)) in hamsters at a dose of 0.2% of diet for 1 week", "format": "functional, Cricetulus griseus"}, "Mesocricetus auratus [8]": {"organism": "Mesocricetus auratus", "test": "Serum cholesterol level change relative to the control value (313(24)) in hamsters at a dose of 0.2% of diet for 1 week"}, "Cricetinae gen. sp. [9]": {"system": "Cricetinae gen. sp.", "test": "Serum cholesterol level change relative to the control value (274(23)) in hamsters at a dose of 0.2% of diet for 1 week", "format": "functional, Cricetulus griseus"}, "Cricetinae gen. sp. [10]": {"system": "Cricetinae gen. sp.", "test": "Total serum cholesterol level with relative to the control value (274(23)) in hamsters at a dose of 0.2% of diet for 1 week", "format": "functional, Cricetulus griseus"}, "Mesocricetus auratus [11]": {"organism": "Mesocricetus auratus", "test": "Serum cholesterol level change relative to the control value (366(24)) in hamsters at a dose of 0.2% of diet for 1 week"}, "Cricetinae gen. sp. [12]": {"system": "Cricetinae gen. sp.", "test": "Total serum cholesterol level with relative to the control value (366(24)) in hamsters at a dose of 0.2% of diet for 1 week", "format": "functional, Cricetulus griseus"}, "Mesocricetus auratus [13]": {"organism": "Mesocricetus auratus", "test": "Serum cholesterol level change relative to the control value (333(23)) in hamsters at a dose of 0.2% of diet for 1 week"}, "Cricetinae gen. sp. [14]": {"system": "Cricetinae gen. sp.", "test": "Total serum cholesterol level with relative to the control value (333(23)) in hamsters at a dose of 0.2% of diet for 1 week", "format": "functional, Cricetulus griseus"}, "Mesocricetus auratus [15]": {"organism": "Mesocricetus auratus", "test": "Serum cholesterol level change relative to the control value (425(58)) in hamsters at a dose of 0.2% of diet for 1 week"}, "[16]": {"molecular_target": "Low-density lipoprotein receptor (Homo sapiens) (UniProt P01130)", "test": "Capability of derepressing the transcription of human Low density lipoprotein receptor promoter in the presence of 25-hydroxycholesterol in CHO cells by luciferase assay; NA= Not active within the test range 0-20 ug/mL", "format": "cell-based", "summary_of_the_method": "as §1"}, "Cricetinae gen. sp. [17]": {"system": "Cricetinae gen. sp.", "test": "Total serum cholesterol level with relative to the control value (425(58)) in hamsters at a dose of 0.2% of diet for 1 week", "format": "functional, Cricetulus griseus"}, "Mesocricetus auratus [18]": {"organism": "Mesocricetus auratus", "test": "Serum cholesterol level changes with relative to the control value (313(24)) in hamsters at a dose of 0.2% of diet for 1 week"}}, "note": "Calls of active or inactive are those of the source. The calls are words filed in the database; no cut-off is given here.", "data": [{"smiles": "C=CC[C@H]1C2=CCC3C(CC[C@@]4(C)C3CC[C@@H]4[C@H](C)CCCC(C)C)[C@@]2(C)CC[C@H]1O", "note": "(stereo partly drawn)", "values": [{"measurement": "Activity", "setting": "CHO [1]", "value": "Negative"}, {"measurement": "MA", "setting": "[2]", "value": 96, "unit": "%"}, {"measurement": "Activity", "setting": "CHO [3]", "value": "inactive"}, {"measurement": "EC30", "setting": "[4]", "value": 3.5, "unit": "µM"}, {"measurement": "Total cholesterol", "setting": "Cricetinae gen. sp. [5]", "value": 163, "unit": "mg/dL"}, {"measurement": "Relative change", "setting": "Mesocricetus auratus [6]", "value": -47, "unit": "%"}]}, {"smiles": "C=CC[C@@H]1C[C@@]2(C)C(CC[C@H]3[C@@H]4CC[C@H]([C@H](C)CCCC(C)C)[C@@]4(C)CC[C@@H]32)C[C@@H]1O", "note": "(stereo partly drawn)", "values": [{"measurement": "Total cholesterol", "setting": "Cricetinae gen. sp. [7]", "value": 209, "unit": "mg/dL"}, {"measurement": "Activity", "setting": "CHO [1]", "value": "Negative"}, {"measurement": "MA", "setting": "[2]", "value": 60, "unit": "%"}, {"measurement": "Relative change", "setting": "Mesocricetus auratus [8]", "value": -33, "unit": "%"}, {"measurement": "Activity", "setting": "CHO [3]", "value": "inactive"}, {"measurement": "EC30", "setting": "[4]", "value": 41, "unit": "µM"}]}, {"smiles": "CC(C)CCC[C@@H](C)[C@H]1CC[C@H]2[C@@H]3CCC4[C@H](Cc5ccc(Br)cc5)[C@H](O)CC[C@]4(C)[C@H]3CC[C@]12C", "note": "(stereo partly drawn)", "values": [{"measurement": "Relative change", "setting": "Cricetinae gen. sp. [9]", "value": -42, "unit": "%"}, {"measurement": "MA", "setting": "[2]", "value": 57, "unit": "%"}, {"measurement": "Activity", "setting": "CHO [3]", "value": "inactive"}, {"measurement": "EC30", "setting": "[4]", "value": 6, "unit": "µM"}, {"measurement": "Total cholesterol", "setting": "Cricetinae gen. sp. [10]", "value": 160, "unit": "mg/dL"}]}, {"smiles": "CC(C)CCC[C@@H](C)[C@H]1CC[C@H]2[C@@H]3CCC4[C@H](Cc5ccc(F)cc5)[C@H](O)CC[C@]4(C)[C@H]3CC[C@]12C", "note": "(stereo partly drawn)", "values": [{"measurement": "MA", "setting": "[2]", "value": 80, "unit": "%"}, {"measurement": "Relative change", "setting": "Mesocricetus auratus [11]", "value": -50, "unit": "%"}, {"measurement": "Activity", "setting": "CHO [3]", "value": "inactive"}, {"measurement": "EC30", "setting": "[4]", "value": 17, "unit": "µM"}, {"measurement": "Total cholesterol", "setting": "Cricetinae gen. sp. [12]", "value": 181, "unit": "mg/dL"}]}, {"smiles": "C=C(C)C[C@H]1C2CC[C@H]3[C@@H]4CC[C@H]([C@H](C)CC[C@@H](CC)C(C)C)[C@@]4(C)CC[C@@H]3[C@@]2(C)CC[C@H]1O", "note": "(stereo partly drawn)", "values": [{"measurement": "MA", "setting": "[2]", "value": 165, "unit": "%"}, {"measurement": "Activity", "setting": "CHO [3]", "value": "inactive"}, {"measurement": "EC30", "setting": "[4]", "value": 3.1, "unit": "µM"}, {"measurement": "Relative change", "setting": "Mesocricetus auratus [13]", "value": -41, "unit": "%"}, {"measurement": "Total cholesterol", "setting": "Cricetinae gen. sp. [14]", "value": 196, "unit": "mg/dL"}]}, {"smiles": "CC(C)CCC[C@@H](C)[C@H]1CC[C@H]2[C@@H]3CCC4[C@H](C/C=C\\Cl)[C@H](O)CC[C@]4(C)[C@H]3CC[C@]12C", "note": "(stereo partly drawn)", "values": [{"measurement": "Relative change", "setting": "Mesocricetus auratus [15]", "value": -26, "unit": "%"}, {"measurement": "EC30", "setting": "[16]", "value": "inactive"}, {"measurement": "Total cholesterol", "setting": "Cricetinae gen. sp. [17]", "value": 316, "unit": "mg/dL"}]}, {"smiles": "CC(C)CCC[C@@H](C)[C@H]1CC[C@H]2[C@@H]3CCC4[C@H](Cc5ccccc5)[C@H](O)CC[C@]4(C)[C@H]3CC[C@]12C", "note": "(stereo partly drawn)", "values": [{"measurement": "Total cholesterol", "setting": "Cricetinae gen. sp. [7]", "value": 202, "unit": "mg/dL"}, {"measurement": "Activity", "setting": "CHO [1]", "value": "Negative"}, {"measurement": "MA", "setting": "[2]", "value": 44, "unit": "%"}, {"measurement": "Relative change", "setting": "Mesocricetus auratus [8]", "value": -35, "unit": "%"}, {"measurement": "Activity", "setting": "CHO [3]", "value": "inactive"}, {"measurement": "EC30", "setting": "[4]", "value": 32, "unit": "µM"}]}, {"smiles": "C=CC[C@H]1C2CC[C@H]3[C@@H]4CC[C@H]([C@H](C)CC[C@@H](CC)C(C)C)[C@@]4(C)CC[C@@H]3[C@@]2(C)CC[C@H]1O", "note": "(stereo partly drawn)", "values": [{"measurement": "MA", "setting": "[2]", "value": 95, "unit": "%"}, {"measurement": "Activity", "setting": "CHO [3]", "value": "inactive"}, {"measurement": "EC30", "setting": "[4]", "value": 8.2, "unit": "µM"}, {"measurement": "Relative change", "setting": "Mesocricetus auratus [13]", "value": -35, "unit": "%"}, {"measurement": "Total cholesterol", "setting": "Cricetinae gen. sp. [14]", "value": 217, "unit": "mg/dL"}]}, {"smiles": "C=C(Cl)C[C@H]1C2CC[C@H]3[C@@H]4CC[C@H]([C@H](C)CC[C@@H](CC)C(C)C)[C@@]4(C)CC[C@@H]3[C@@]2(C)CC[C@H]1O", "note": "(stereo partly drawn)", "values": [{"measurement": "Relative change", "setting": "Mesocricetus auratus [15]", "value": -43, "unit": "%"}, {"measurement": "MA", "setting": "[2]", "value": 120, "unit": "%"}, {"measurement": "Activity", "setting": "CHO [3]", "value": "inactive"}, {"measurement": "EC30", "setting": "[4]", "value": 4.2, "unit": "µM"}, {"measurement": "Total cholesterol", "setting": "Cricetinae gen. sp. [17]", "value": 241, "unit": "mg/dL"}]}, {"smiles": "C=CC[C@H]1C2CC[C@H]3[C@@H]4CC[C@H]([C@H](C)CCCC(C)C)[C@@]4(C)CC[C@@H]3[C@@]2(C)CC[C@@H]1O", "note": "(stereo partly drawn)", "values": [{"measurement": "Total cholesterol", "setting": "Cricetinae gen. sp. [7]", "value": 198, "unit": "mg/dL"}, {"measurement": "EC30", "setting": "[16]", "value": "inactive"}, {"measurement": "Relative change", "setting": "Mesocricetus auratus [18]", "value": -37, "unit": "%"}]}, {"smiles": "CC(C)CCC[C@@H](C)[C@H]1CC[C@H]2[C@@H]3CCC4[C@H](C/C=C/Cl)[C@H](O)CC[C@]4(C)[C@H]3CC[C@]12C", "note": "(stereo partly drawn)", "values": [{"measurement": "Activity", "setting": "CHO [1]", "value": "Negative"}, {"measurement": "MA", "setting": "[2]", "value": 169, "unit": "%"}, {"measurement": "Activity", "setting": "CHO [3]", "value": "inactive"}, {"measurement": "EC30", "setting": "[4]", "value": 2, "unit": "µM"}, {"measurement": "Relative change", "setting": "Mesocricetus auratus [13]", "value": -44, "unit": "%"}, {"measurement": "Total cholesterol", "setting": "Cricetinae gen. sp. [14]", "value": 185, "unit": "mg/dL"}]}, {"smiles": "C/C=C/C[C@H]1C2CC[C@H]3[C@@H]4CC[C@H]([C@H](C)CCCC(C)C)[C@@]4(C)CC[C@@H]3[C@@]2(C)CC[C@@H]1O", "note": "(stereo partly drawn)", "values": [{"measurement": "Total cholesterol", "setting": "Cricetinae gen. sp. [7]", "value": 245, "unit": "mg/dL"}, {"measurement": "EC30", "setting": "[16]", "value": "inactive"}, {"measurement": "Relative change", "setting": "Mesocricetus auratus [18]", "value": -22, "unit": "%"}]}]}
